≈ marks a conversion by molar mass, not a printed value. Calls of active or inactive are those of the source. The rule behind the calls is not given here.
Assays:
[1] = Metabolic stability in CD1 mouse liver microsomes assessed as intrinsic clearance at 2 uM measured up to 120 mins by LC-MS/MS analysis; assay type: ADME, Microsome; conditions: 2 h
[2] = Metabolic stability in CD1 mouse liver microsomes assessed as half life at 2 uM measured up to 120 mins by LC-MS/MS analysis; assay type: ADME, Microsome
[3] = molecular target: Voltage-gated inwardly rectifying potassium channel KCNH2 (Homo sapiens, UniProt Q12809); test: Inhibition of human ERG
Outline: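 hERG channel inhibition was measured on the IonWorks Barracuda automated patch system. IC50 came from eight-point concentration–response curves with four replicates per concentration.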

[4] = Plasma protein binding in mouse; assay type: ADME, cell-free; conditions: read-out: PPB (converted)
Outline: (§1)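 Run at Charles River (Worcester). Plasma protein binding was measured in mouse, dog and human plasma. Thermodynamic solubility was measured in buffer at pH 7.4.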

[5] = Plasma protein binding in dog; assay type: ADME, cell-free, Canis lupus familiaris; conditions: read-out: PPB (converted); outline: as §1
[6] = Plasma protein binding in human; assay type: ADME, cell-free; conditions: read-out: PPB (converted); outline: as §1
[7] = Thermodynamic solubility of the compound at pH 7.4; assay type: physicochemical; conditions: buffer, read-out: Therm_solubility; outline: as §1
Staphylococcus aureus [8] = test: Antibacterial activity against fluoroquinolone-resistant methicillin-resistant Staphylococcus aureus by CLSI method; assay type: functional
Outline: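 MICs against ciprofloxacin-resistant MRSA USA300, determined following CLSI guidelines. Each determination was run at least in triplicate, and observed ranges were reported where appropriate.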

Staphylococcus aureus [9] = test: Antibacterial activity against Staphylococcus aureus ATCC 29213 by CLSI method; assay type: functional
Staphylococcus aureus [10] = test: Antibacterial activity against methicillin-resistant Staphylococcus aureus USA300 by CLSI method; assay type: functional
Staphylococcus aureus [11] = test: Antibacterial activity against cystic fibrosis isolate Staphylococcus aureus by CLSI method; assay type: functional
Staphylococcus aureus [12] = test: Antibacterial activity against Staphylococcus aureus by CLSI method; assay type: functional
Outline: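 MICs were determined by broth microdilution per CLSI guidelines, in triplicate at minimum. Strains were S. aureus ATCC 29213, MRSA USA300 and a cystic fibrosis respiratory isolate, and ranges are given where seen.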

Enterococcus sp. = test: Antibacterial activity against Enterococcus sp. by CLSI method; assay type: functional
Streptococcus pneumoniae = test: Antibacterial activity against Streptococcus pneumoniae by CLSI method; assay type: functional
Acinetobacter baumannii = test: Antibacterial activity against Acinetobacter baumannii by CLSI method; assay type: functional
Bacillus anthracis = test: Antibacterial activity against Bacillus anthracis by CLSI method; assay type: functional
DNA gyrase [13] = molecular target: DNA gyrase (Staphylococcus aureus, UniProt P0A0K8+P20831); test: Inhibition of Staphylococcus aureus Gyrase supercoiling activity assessed as reduction in supercoiling pBR322 DNA by measuring relaxation by bromophenol blue staining based TAE gel method; assay type: protein-complex assay
Topoisomerase IV = Topoisomerase IV (Staphylococcus aureus, UniProt P0C1S7+P0C1U9); test: Inhibition of Staphylococcus aureus topoisomerase IV decatenation activity using kDNA as substrate by ethidium bromide/bromophenol blue staining based agarose gel electrophoresis analysis; assay type: protein-complex assay
Staphylococcus aureus [14] = test: Antibacterial activity against Staphylococcus aureus 3527 by CLSI method; assay type: functional
Staphylococcus aureus [15] = test: Antibacterial activity against Staphylococcus aureus harbouring GyrA D83N mutant by CLSI method; assay type: functional
[16] = Growth inhibition of human K/VP.5 cells incubated for 48 hrs by NBTI cell counting analysis; assay type: functional; conditions: K562, 48 h
[17] = molecular target: T1, DNA gyrase (Staphylococcus aureus) (UniProt P0A0K8+P20831); test: Inhibition of Staphylococcus aureus DNA Gyrase assessed as reduction in supercoiling pBR322 DNA by measuring induction of single strand breaks at 100 uM by ethidium bromide staining based agarose gel electrophoresis; assay type: protein-complex assay
[18] = molecular target: T1, DNA gyrase (Staphylococcus aureus); test: Inhibition of Staphylococcus aureus DNA Gyrase assessed as reduction in supercoiling pBR322 DNA by measuring induction of double strand breaks at 200 uM by ethidium bromide staining based agarose gel electrophoresis; assay type: protein-complex assay
DNA gyrase [19] = molecular target: DNA gyrase (Staphylococcus aureus, UniProt P0A0K8+P20831, D83N); test: Inhibition of Staphylococcus aureus DNA Gyrase D83N mutant assessed as reduction in supercoiling pBR322 DNA by measuring relaxation by bromophenol blue staining based TAE gel method
K562 = test: Growth inhibition of log-phase human K562 cells incubated for 48 hrs by NBTI cell counting analysis; assay type: functional, cell-based; conditions: Homo sapiens, K562, 48 h; read-out: IC50
Staphylococcus aureus [20] = test: Selectivity index, ratio of IC50 for inhibition of Staphylococcus aureus topoisomerase IV decatenation activity to IC50 for inhibition of Staphylococcus aureus DNA gyrase supercoiling activity
Outline: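 Both IC50s were measured in gel-based assays with S. aureus enzymes: supercoiling inhibition for DNA gyrase and decatenation inhibition for TopoIV. The ratio is TopoIV IC50 divided by gyrase IC50.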

HepaRG = test: Cytotoxicity against human HepaRG cells at 100 uM by ATP depletion assay; assay type: cell-based
Outline: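 An ATP depletion read-out in HepaRG cells gave cytotoxicity across 0.01–100 μM, reported as % cytotoxicity at 100 μM.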

[21] = molecular target: 5-hydroxytryptamine receptor 2B (Homo sapiens) (UniProt P41595); test: Displacement of [3H]Lysergic acid diethylamide from human recombinant 5HT2B receptor expressed in CHO-K1 cells at 100 uM by radioligand binding assay; assay type: cell-based
[22] = molecular target: Acetylcholinesterase (Homo sapiens) (UniProt P22303); test: Inhibition of human recombinant acetylcholinesterase receptor expressed in HEK293 cells at 100 uM by spectrophotometry; assay type: cell-based
[23] = Permeability of the compound from apical to basolateral side in human Caco-2 cells; assay type: ADME, cell-based; conditions: read-out: permeability
[24] = Permeability of the compound from basolateral to apical side in human Caco-2 cells; assay type: ADME, cell-based; conditions: read-out: permeability
Outline: (§2)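 Run at RTI International. Covers plasma protein binding (mouse, human; percent free), CACO-2 permeability and efflux, and microsomal stability (mouse and human microsomes) giving half-life.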

[25] = Metabolic stability in CD1 mouse microsomes assessed as half life; assay type: ADME, Microsome
[26] = Metabolic stability in human microsomes assessed as half life; assay type: ADME, Microsome; outline: as §2
CYP1A2 = CYP1A2 (Homo sapiens, UniProt P05177); test: Inhibition of CYP1A2 (unknown origin) at 10 uM relative to control; assay type: ADME
CYP2B6 = CYP2B6 (Homo sapiens, UniProt P20813); test: Inhibition of CYP2B6 (unknown origin) at 10 uM relative to control; assay type: ADME
CYP2C8 = CYP2C8 (Homo sapiens, UniProt P10632); test: Inhibition of CYP2C8 (unknown origin) at 10 uM relative to control; assay type: ADME
CYP2C9 = CYP2C9 (Homo sapiens, UniProt P11712); test: Inhibition of CYP2C9 (unknown origin) at 10 uM relative to control; assay type: ADME
CYP2C19 = CYP2C19 (Homo sapiens, UniProt P33261); test: Inhibition of CYP2C19 (unknown origin) at 10 uM relative to control; assay type: ADME
CYP2D6 = CYP2D6 (Homo sapiens, UniProt P10635); test: Inhibition of CYP2D6 (unknown origin) at 10 uM relative to control; assay type: ADME
Sequence of CYP2D6 (P10635 whole entry): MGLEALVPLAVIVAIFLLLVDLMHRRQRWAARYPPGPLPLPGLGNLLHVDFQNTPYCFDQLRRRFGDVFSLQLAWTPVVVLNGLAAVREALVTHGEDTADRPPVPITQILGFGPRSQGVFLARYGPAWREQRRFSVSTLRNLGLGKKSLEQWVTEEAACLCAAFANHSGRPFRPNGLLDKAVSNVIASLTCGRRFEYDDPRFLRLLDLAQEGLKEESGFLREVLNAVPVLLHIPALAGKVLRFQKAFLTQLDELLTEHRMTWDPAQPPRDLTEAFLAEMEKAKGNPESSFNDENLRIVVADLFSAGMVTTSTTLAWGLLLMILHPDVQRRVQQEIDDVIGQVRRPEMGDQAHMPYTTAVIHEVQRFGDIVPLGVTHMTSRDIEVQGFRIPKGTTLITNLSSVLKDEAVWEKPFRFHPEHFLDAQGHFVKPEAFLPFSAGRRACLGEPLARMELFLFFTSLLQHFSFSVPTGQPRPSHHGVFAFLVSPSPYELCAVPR

Sequence of CYP2B6 (P20813 whole entry): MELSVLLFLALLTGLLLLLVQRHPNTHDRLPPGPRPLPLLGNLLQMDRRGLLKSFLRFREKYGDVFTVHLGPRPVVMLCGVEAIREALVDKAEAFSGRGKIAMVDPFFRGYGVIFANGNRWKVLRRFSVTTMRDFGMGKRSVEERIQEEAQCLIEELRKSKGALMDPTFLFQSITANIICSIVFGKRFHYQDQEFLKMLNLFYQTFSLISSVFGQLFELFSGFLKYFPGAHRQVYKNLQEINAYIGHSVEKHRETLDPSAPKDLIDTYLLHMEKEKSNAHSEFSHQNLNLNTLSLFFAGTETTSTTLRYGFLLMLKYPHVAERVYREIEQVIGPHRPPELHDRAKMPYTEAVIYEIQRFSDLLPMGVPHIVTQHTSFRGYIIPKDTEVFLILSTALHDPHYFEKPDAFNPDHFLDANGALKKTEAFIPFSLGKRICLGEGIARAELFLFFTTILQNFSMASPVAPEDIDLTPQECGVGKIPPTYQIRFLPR
Sequence of CYP1A2 (P05177 whole entry): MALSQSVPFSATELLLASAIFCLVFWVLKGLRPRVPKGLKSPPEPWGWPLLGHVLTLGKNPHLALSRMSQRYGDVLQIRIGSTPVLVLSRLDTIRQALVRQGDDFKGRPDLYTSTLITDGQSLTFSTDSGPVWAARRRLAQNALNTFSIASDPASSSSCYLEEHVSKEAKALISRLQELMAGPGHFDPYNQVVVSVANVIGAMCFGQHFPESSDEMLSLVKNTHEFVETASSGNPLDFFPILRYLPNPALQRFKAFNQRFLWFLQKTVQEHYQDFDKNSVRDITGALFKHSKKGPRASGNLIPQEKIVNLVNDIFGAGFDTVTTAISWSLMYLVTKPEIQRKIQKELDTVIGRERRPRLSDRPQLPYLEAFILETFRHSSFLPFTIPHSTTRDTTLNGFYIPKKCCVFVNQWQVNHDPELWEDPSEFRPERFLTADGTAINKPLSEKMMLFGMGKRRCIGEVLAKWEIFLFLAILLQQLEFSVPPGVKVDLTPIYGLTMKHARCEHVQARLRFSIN
Sequence of Voltage-gated inwardly rectifying potassium channel KCNH2 (Q12809 whole entry): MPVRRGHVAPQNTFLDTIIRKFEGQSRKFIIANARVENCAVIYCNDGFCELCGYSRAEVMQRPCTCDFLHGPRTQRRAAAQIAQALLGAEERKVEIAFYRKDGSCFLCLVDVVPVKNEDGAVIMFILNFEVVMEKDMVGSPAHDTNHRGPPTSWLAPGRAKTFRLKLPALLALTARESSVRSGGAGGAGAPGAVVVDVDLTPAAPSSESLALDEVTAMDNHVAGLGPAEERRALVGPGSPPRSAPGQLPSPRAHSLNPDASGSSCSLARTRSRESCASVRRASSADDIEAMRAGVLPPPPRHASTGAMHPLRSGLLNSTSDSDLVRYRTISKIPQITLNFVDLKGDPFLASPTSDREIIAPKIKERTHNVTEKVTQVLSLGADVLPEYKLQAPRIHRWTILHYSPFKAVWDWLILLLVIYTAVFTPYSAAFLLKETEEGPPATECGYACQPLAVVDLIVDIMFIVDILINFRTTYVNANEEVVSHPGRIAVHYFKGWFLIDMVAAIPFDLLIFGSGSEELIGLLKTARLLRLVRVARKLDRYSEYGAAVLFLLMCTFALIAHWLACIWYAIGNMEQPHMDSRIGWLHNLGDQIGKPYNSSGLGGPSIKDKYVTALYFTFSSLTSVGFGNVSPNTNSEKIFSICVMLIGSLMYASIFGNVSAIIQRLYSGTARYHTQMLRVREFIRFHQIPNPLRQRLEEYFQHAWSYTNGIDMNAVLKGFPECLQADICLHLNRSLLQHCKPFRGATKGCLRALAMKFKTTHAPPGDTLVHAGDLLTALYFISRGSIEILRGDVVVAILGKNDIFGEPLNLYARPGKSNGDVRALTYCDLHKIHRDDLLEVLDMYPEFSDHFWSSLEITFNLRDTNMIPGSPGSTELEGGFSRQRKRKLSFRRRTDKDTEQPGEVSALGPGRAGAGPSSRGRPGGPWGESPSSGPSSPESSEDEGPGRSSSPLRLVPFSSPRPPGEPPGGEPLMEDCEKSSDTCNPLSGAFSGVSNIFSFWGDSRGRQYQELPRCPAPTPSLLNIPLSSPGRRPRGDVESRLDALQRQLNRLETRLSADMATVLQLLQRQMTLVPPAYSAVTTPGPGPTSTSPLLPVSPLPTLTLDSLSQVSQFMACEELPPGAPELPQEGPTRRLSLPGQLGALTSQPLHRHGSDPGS
Sequence of CYP2C19 (P33261 whole entry): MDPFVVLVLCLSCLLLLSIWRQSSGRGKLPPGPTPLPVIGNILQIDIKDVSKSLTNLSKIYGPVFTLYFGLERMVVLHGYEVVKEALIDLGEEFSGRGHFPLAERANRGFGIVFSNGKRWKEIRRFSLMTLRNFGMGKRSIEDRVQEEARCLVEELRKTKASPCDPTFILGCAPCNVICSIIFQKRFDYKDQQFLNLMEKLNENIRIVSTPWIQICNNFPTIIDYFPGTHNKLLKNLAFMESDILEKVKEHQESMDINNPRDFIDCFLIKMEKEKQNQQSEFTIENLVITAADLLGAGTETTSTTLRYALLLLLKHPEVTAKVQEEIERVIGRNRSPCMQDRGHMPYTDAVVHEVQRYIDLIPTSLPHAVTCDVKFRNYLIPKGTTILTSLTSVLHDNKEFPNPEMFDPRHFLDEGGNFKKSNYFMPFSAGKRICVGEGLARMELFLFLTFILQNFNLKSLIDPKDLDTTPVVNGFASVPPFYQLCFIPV
Sequence of Acetylcholinesterase (Homo sapiens) (P22303 whole entry): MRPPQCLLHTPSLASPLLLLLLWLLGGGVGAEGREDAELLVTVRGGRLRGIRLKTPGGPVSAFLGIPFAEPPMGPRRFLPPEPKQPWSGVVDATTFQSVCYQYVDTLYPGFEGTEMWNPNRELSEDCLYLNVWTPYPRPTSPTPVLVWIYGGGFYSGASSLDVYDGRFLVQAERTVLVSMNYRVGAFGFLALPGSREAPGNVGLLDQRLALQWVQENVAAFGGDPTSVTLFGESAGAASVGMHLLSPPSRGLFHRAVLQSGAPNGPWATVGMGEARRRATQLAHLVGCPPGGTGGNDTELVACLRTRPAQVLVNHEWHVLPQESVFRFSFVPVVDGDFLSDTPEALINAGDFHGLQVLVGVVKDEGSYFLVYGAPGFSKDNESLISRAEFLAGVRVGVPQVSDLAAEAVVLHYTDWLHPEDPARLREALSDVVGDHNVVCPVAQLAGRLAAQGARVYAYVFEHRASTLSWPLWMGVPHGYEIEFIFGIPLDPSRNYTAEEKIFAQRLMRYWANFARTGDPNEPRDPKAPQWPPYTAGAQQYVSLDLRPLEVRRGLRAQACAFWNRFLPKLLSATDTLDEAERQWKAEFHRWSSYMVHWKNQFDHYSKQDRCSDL
Sequence of CYP2C9 (P11712 whole entry): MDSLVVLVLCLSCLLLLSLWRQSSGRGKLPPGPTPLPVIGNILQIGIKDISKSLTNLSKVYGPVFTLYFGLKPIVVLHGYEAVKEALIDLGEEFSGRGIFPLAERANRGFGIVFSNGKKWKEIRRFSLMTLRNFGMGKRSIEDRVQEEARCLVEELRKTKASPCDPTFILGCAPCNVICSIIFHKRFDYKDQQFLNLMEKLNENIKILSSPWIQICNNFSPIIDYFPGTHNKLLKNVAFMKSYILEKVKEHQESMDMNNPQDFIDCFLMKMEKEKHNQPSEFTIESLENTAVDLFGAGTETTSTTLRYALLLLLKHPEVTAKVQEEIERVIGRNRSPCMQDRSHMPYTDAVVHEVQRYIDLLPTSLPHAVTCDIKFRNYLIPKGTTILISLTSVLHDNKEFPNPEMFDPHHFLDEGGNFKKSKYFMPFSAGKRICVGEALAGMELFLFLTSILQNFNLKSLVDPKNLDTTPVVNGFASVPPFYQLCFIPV
Sequence of CYP2C8 (P10632 whole entry): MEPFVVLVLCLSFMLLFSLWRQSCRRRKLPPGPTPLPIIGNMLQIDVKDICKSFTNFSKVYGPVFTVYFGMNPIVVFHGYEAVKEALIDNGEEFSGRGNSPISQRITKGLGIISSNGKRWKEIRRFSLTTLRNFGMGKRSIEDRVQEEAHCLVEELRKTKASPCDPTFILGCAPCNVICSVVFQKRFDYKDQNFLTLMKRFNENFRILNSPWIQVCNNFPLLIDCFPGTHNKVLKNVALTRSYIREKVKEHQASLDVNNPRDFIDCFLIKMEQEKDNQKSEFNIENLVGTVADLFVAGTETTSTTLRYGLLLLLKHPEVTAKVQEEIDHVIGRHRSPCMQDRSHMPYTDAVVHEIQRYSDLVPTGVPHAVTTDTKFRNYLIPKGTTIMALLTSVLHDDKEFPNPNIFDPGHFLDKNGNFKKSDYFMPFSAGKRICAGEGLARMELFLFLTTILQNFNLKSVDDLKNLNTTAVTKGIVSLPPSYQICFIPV

Row | Compound | intrinsic clearance (CLint) [1] | half-life at 2 µM [2] | MIC (Staphylococcus aureus [9]) | MIC (Staphylococcus aureus [10]) | MIC (Staphylococcus aureus [11]) | IC50 (DNA gyrase [13]) | IC50 (Topoisomerase IV) | MIC (Staphylococcus aureus [14]) | MIC (Staphylococcus aureus [15]) | IC50 [16] | further results
1 | COc1ccc2nccc(CCN3CCC(NCc4ccc5c(c4)OCCO5)CC3)c2c1 | 1940 µL/min/mg | 2.81 min |  |  |  |  |  |  |  |  | 
2 | COc1ccc2nccc(CCN3CCC(NCc4cc5c(cn4)OCCO5)CC3)c2c1 | 2150 µL/min/mg | 2.54 min |  |  |  |  |  |  |  |  | 
3 | COc1ccc2ncc(F)c(C(O)C[C@H]3OC[C@H](NCc4ccc5c(c4)OCCO5)CO3)c2c1 (mixture of isomers) | 835 µL/min/mg | 6.54 min | 0.125 µg/mL (≈ 0.266 µM) | 0.125 µg/mL (≈ 0.266 µM) | 0.125 µg/mL (≈ 0.266 µM) | 64 nM | 5500 nM | 0.125 µg/mL (≈ 0.266 µM) | 2 µg/mL (≈ 4.25 µM) | 23800 nM | IC50 [3]: 8000 nM; fraction unbound [4]: 0.11; fraction unbound [5]: 0.11; fraction unbound [6]: 0.11; solubility thermodynamic [7]: 186 µM (≈ 87.5 µg/mL); MIC (Staphylococcus aureus [8]): 0.25 µg/mL (≈ 0.531 µM); MIC50 (Staphylococcus aureus [12]): 0.12 µg/mL (≈ 0.255 µM); MIC50 (Enterococcus sp.): 0.12 µg/mL (≈ 0.255 µM); MIC50 (Streptococcus pneumoniae): 1 µg/mL (≈ 2.13 µM); MIC50 (Acinetobacter baumannii): 32 µg/mL (≈ 68 µM); MIC50 (Bacillus anthracis): 2 µg/mL (≈ 4.25 µM); MIC90 (Bacillus anthracis): 8 µg/mL (≈ 17 µM)
4 | O=c1ccc2ncc(=O)n3c2n1C[C@H]3CN1CCC(NCc2cc3c(cn2)OCCC3)CC1 [GEPOTIDACIN] |  |  | 0.25 µg/mL (≈ 0.557 µM) | 0.25 µg/mL (≈ 0.557 µM) | 0.25 µg/mL (≈ 0.557 µM) |  |  | 0.25 µg/mL (≈ 0.557 µM) | 8 µg/mL (≈ 17.8 µM) |  | Activity [17]: Active; Activity [18]: Active
5 | COc1ccc2ncc(F)c(C[C@H](O)[C@H]3OC[C@H](NCc4ccc5c(c4)OCCO5)CO3)c2n1 |  |  | 0.125 µg/mL (≈ 0.265 µM) | 0.125 µg/mL (≈ 0.265 µM) | 0.125 µg/mL (≈ 0.265 µM) | 60 nM | 380 nM | 0.125 µg/mL (≈ 0.265 µM) | 4 µg/mL (≈ 8.48 µM) | 30500 nM | MIC50 (Staphylococcus aureus [12]): 0.06 µg/mL (≈ 0.127 µM); MIC50 (Enterococcus sp.): 0.06 µg/mL (≈ 0.127 µM); MIC50 (Streptococcus pneumoniae): 0.5 µg/mL (≈ 1.06 µM); MIC50 (Acinetobacter baumannii): 16 µg/mL (≈ 33.9 µM); MIC50 (Bacillus anthracis): 1 µg/mL (≈ 2.12 µM); MIC90 (Bacillus anthracis): 4 µg/mL (≈ 8.48 µM); IC50 (DNA gyrase [19]): 2700 nM
6 | COc1ccc2ncc(F)c(C(O)C[C@H]3OC[C@H](NCc4ccc5c(n4)NC(=O)CS5)CO3)c2n1 (mixture of isomers) |  |  | ≤ 0.25 µg/mL | 0.125 µg/mL (≈ 0.249 µM) | 0.25 µg/mL (≈ 0.498 µM) | 54 nM | 2800 nM | ≤ 0.25 µg/mL | 2 µg/mL (≈ 3.99 µM) | > 50000 nM | IC50 (K562): 52100 nM
7 | COc1ccc2ncc(F)c(C(O)C[C@H]3OC[C@H](NCc4cc5c(nn4)OCCS5)CO3)c2n1 (mixture of isomers) |  |  | 0.5 µg/mL (≈ 1.02 µM) | 1 µg/mL (≈ 2.04 µM) | 0.5 µg/mL (≈ 1.02 µM) | 240 nM | 11000 nM | 0.5 µg/mL (≈ 1.02 µM) | 8 µg/mL (≈ 16.3 µM) |  | Ratio IC50 (Staphylococcus aureus [20]): 47; Activity (HepaRG): 17%; inhibition [21]: > 45%; inhibition [22]: > 45%; Papp A→B [23]: 7.85 ×10⁻⁶ cm/s; Papp B→A [24]: 94.8 ×10⁻⁶ cm/s; half-life [25]: 21 min; half-life [26]: 26 min; inhibition at 10 µM (CYP1A2): > 50%; inhibition at 10 µM (CYP2B6): > 50%; inhibition at 10 µM (CYP2C8): > 50%; inhibition at 10 µM (CYP2C9): > 50%; inhibition at 10 µM (CYP2C19): > 50%; inhibition at 10 µM (CYP2D6): > 50%
